From ChEMBL document CHEMBL1159045, “Design and pharmacophore modeling of biaryl methyl eugenol analogs as breast cancer invasion inhibitors” (Bioorg Med Chem, 2010)

Tests used:
MDA-MB-231 [1] = experiment: Antiinvasive activity in human MDA-MB-231 cells by BME cell invasion assay; type: functional, cell-based
How it was run: (§1)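 Cultrex 96-well BME invasion kit, Boyden-type chamber with 8 µm PET membrane coated with basement membrane extract; MDA-MB-231 cells exposed to 1–4 μM for 24 h, 10% FBS as chemoattractant in the lower chamber. Invaded cells labelled with calcein-AM and read at ex 485/em 520 nm. RFU converted to cell number by standard curve. % invasion = cells through BME / cells migrating through uncoated membrane. Colchicine as positive control, DMSO vehicle.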

MDA-MB-231 [2] = experiment: Cytotoxicity against human MDA-MB-231 cells at 10 to 50 uM after 75 hrs by MTT assay; type: cell-based; conditions: mda-mb-231, 72 h, in the assay text read “72 hrs” for “75 hrs”
How it was run: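 MDA-MB-231 seeded at 15,000 cells/well and stabilized 24 h at 37 °C, 5% CO2. Triplicate doses applied for 72 h at 37 °C, 5% CO2, 85% humidity. MTT (2.5 mg/mL) added for 4 h, then formazan dissolved overnight at rt in the dark with detergent reagent. OD at 570 nm against a cell-free blank; cells/well from calibration curve. Colchicine positive control, DMSO vehicle.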

MDA-MB-231 [3] = experiment: Antiinvasive activity in human MDA-MB-231 cells assessed as cell invasion at 4 uM by BME cell invasion assay; type: functional; how it was run: as §1
MCF7 = experiment: Cytotoxicity against human MCF7 cells at 10 to 50 uM after 75 hrs by MTT assay; type: cell-based; conditions: mcf7, 72 h, in the assay text read “72 hrs” for “75 hrs”
How it was run: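 MCF-7 seeded at 12,000 cells/well and stabilized 24 h at 37 °C, 5% CO2. Treated in triplicate for 72 h at 37 °C, 5% CO2, 85% humidity. MTT (2.5 mg/mL) added for 4 h, then formazan dissolved in isopropanol overnight at rt in the dark. OD read at 570 nm against a cell-free blank; cell number from calibration curve. Colchicine positive control, DMSO vehicle.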

MDA-MB-231 [4] = experiment: Antiinvasive activity in human MDA-MB-231 cells assessed as cell invasion at 2 uM by BME cell invasion assay; type: functional; how it was run: as §1

SMILES | Activity (MDA-MB-231 [1]) | Activity (MDA-MB-231 [2]) | Activity (MDA-MB-231 [3]) [%] | Activity (MCF7) | Activity (MDA-MB-231 [4]) [%]
COc1ccc(C/C=C/c2cc(OC)c(OC)c(OC)c2)cc1OC | Dose-dependent effect | Non-toxic |  |  | 
COc1ccccc1C/C=C/c1ccc(OC)c(OC)c1 | Dose-dependent effect | Non-toxic |  |  | 
COc1ccc(/C=C/Cc2cc(OC)c(OC)c(OC)c2)cc1OC | Dose-dependent effect | Non-toxic | 11 |  | 
COc1ccc(/C=C\Cc2c(C)cccc2C)cc1OC | Dose-dependent effect | Non-toxic |  |  | 
COc1ccc(/C=C/Cc2ccccc2OC(C)=O)cc1OC | Dose-dependent effect | Non-toxic |  | Non-toxic | 
COc1ccc(C(=O)/C=C/c2cc(OC)c(OC)c(OC)c2)cc1OC | Dose-dependent effect | Non-toxic |  |  | 8.5
COc1ccc(C/C=C\c2ccccc2OC(C)=O)cc1OC | Dose-dependent effect | Non-toxic | 9 | Non-toxic | 
COc1cc2c(c(OC)c1OC)-c1ccc(OC)c(=O)cc1[C@@H](NC(C)=O)CC2 [COLCHICINE] |  |  | 8.9 |  | 
C=C(Cc1ccc(OC)c(OC)c1)c1ccccc1OC(C)=O | Dose-dependent effect | Non-toxic |  | Non-toxic | 
COc1ccc(C/C=C/c2c(C)cccc2C)cc1OC | Dose-dependent effect | Non-toxic |  |  | 
COc1ccc(/C=C/Cc2ccc(OC)c(OC)c2)cc1 | Dose-dependent effect | Non-toxic | 13.7 |  | 
C=C(Cc1ccc(OC)c(OC)c1)c1cc(OC)c(OC)c(OC)c1 | Dose-dependent effect | Non-toxic |  |  | 
COc1ccc(C/C=C/c2ccc(OC)c(OC)c2)cc1 | Dose-dependent effect | Non-toxic |  |  | 
C=C(Cc1ccc(OC)c(OC)c1)c1ccc(OC)cc1 | Dose-dependent effect | Non-toxic |  |  | 
COc1ccc(C(=O)CCc2cc(OC)c(OC)c(OC)c2)cc1OC | Dose-dependent effect | Non-toxic |  |  | 
